Measurements published in ChEMBL document CHEMBL2424587, “Antiproliferative activity of abietane diterpenoids against human tumor cells” (J Nat Prod, 2013).

Tests used:
Type in all cases: functional, cell-based
MCF7 = experiment: Cytotoxicity against human MCF7 cells after 72 hrs by MTT assay; settings: MCF7, 72 h
How it was run: (§1)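 MTT assay: 1 × 10^4 exponentially growing cells per well incubated 72 h over a range of compound concentrations; MTT 0.5 mg/mL for 4 h at 37 °C, then 10% SDS in 0.05 M HCl overnight at room temperature in the dark; absorbance at 570 nm. Leukemia and SK-MEL-1 lines grown in RPMI 1640, MCF-7 in DMEM, both with 10% heat-inactivated FBS. IC50 given as mean ± SEM of 3–5 independent experiments, each in triplicate.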

MOLT-3 = experiment: Cytotoxicity against human MOLT3 cells after 72 hrs by MTT assay; settings: MOLT-3, 72 h; how it was run: as §1
HL-60 = experiment: Cytotoxicity against human HL60 cells after 72 hrs by MTT assay; settings: HL-60, 72 h; how it was run: as §1
U-937 = experiment: Cytotoxicity against human U937 cells after 72 hrs by MTT assay; settings: U-937, 72 h; how it was run: as §1
SK-MEL-1 = experiment: Cytotoxicity against human SK-MEL-1 cells after 72 hrs by MTT assay; settings: SK-MEL-1, 72 h; how it was run: as §1

| Structure (SMILES) | IC50 (MCF7) [µM] | IC50 (MOLT-3) [µM] | IC50 (HL-60) [µM] | IC50 (U-937) [µM] | IC50 (SK-MEL-1) [µM] |
| --- | --- | --- | --- | --- | --- |
| C/C(=C\CO)C[C@@H](O)[C@@]1(C)[C@H](C)CC=C2[C@@H]1CCCC2(C)C | > 30 | > 30 | > 30 | > 30 | > 30 |
| CC(=O)O[C@H]1C2=C(C(=O)C(OC(=O)c3ccc(Cl)cc3)=C(C(C)C)C2=O)[C@@]2(C)CCCC(C)(C)[C@@H]2[C@@H]1OC(=O)c1ccc(Cl)cc1 | > 30 | > 30 | 5.7 | 5.6 | > 30 |
| CC(=O)O[C@H]1C2=C(C(=O)C(OC(=O)c3ccc([N+](=O)[O-])cc3)=C(C(C)C)C2=O)[C@@]2(C)CCCC(C)(C)[C@@H]2[C@@H]1O | 11.4 | 10 | 8.4 | 1.1 | 5.7 |
| COc1c(O)c2c(c(O)c1C(C)C)C(=O)C[C@H]1C(C)=C(C)C(=O)C[C@]21C | > 30 | > 30 | > 30 | > 30 | > 30 |
| CC(=O)OC1=C(C(C)C)C(=O)C2=C(C1=O)[C@@]1(C)CCCC(C)(C)[C@@H]1[C@H](OC(C)=O)[C@H]2OC(C)=O | 5.9 | 3 | 9 | 6.4 | 8.1 |
| CC(=O)O[C@H]1C2=C(C(=O)C(O)=C(C(C)C)C2=O)[C@@]2(C)CCCC(C)(C)[C@@H]2[C@@H]1O | 6.8 | 12.7 | 25.4 | 13.7 | 29.1 |
| C/C(=C\COC(=O)c1ccccc1)C[C@@H](O)[C@@]1(C)[C@H](C)CC=C2[C@@H]1CCCC2(C)C | > 30 | > 30 | > 30 | > 30 | > 30 |
| CC(C)c1c(O)c(O)c2c(c1O)C(=O)C(O)=C1C(C)(C)CCC[C@@]12C | 27.5 | 8.8 | 4.1 | 4.3 | 10 |
| CCC(=O)O[C@@H]1[C@@H](OC(C)=O)C2=C(C(=O)C(O)=C(C(C)C)C2=O)[C@@]2(C)CCCC(C)(C)[C@H]12 | 17.1 | 6.3 | 11.8 | 7 | 9 |
| CCC(=O)OC/C=C(\C)C[C@@H](O)[C@@]1(C)[C@H](C)CC=C2[C@@H]1CCCC2(C)C | > 30 | > 30 | > 30 | 24.7 | > 30 |
| CC(=O)OC1=C2C(C)(C)CCC[C@]2(C)c2c(cc(C(C)C)c(OC(C)=O)c2OC(C)=O)C1=O | > 30 | 4.6 | 4.1 | 4.6 | 9.9 |
| CC(=O)Oc1c(C(C)C)cc2c(c1OC(C)=O)[C@@]1(C)CCCC(C)(C)C1=C(O)C2=O | > 30 | 13.4 | 11.5 | 8.4 | 24.1 |
| CC(=O)O[C@H](C/C(C)=C/CO)[C@@]1(C)[C@H](C)CC=C2[C@@H]1CCCC2(C)C | > 30 | > 30 | > 30 | > 30 | > 30 |
| CC(=O)O[C@H](C/C(C)=C/C(=O)O)[C@@]1(C)[C@H](C)CC=C2[C@@H]1CCCC2(C)C | > 30 | > 30 | > 30 | > 30 | > 30 |
| COc1cc([C@@H]2c3cc4c(cc3[C@@H](O[C@@H]3O[C@@H]5CO[C@@H](C)O[C@H]5[C@H](O)[C@H]3O)[C@H]3COC(=O)[C@H]23)OCO4)cc(OC)c1O [ETOPOSIDE] |  |  | 0.5 | 1.4 |  |
| CC(C)C1=C(O)C(=O)C2=C(CC[C@H]3C(C)(C)CCC[C@]23C)C1=O [ROYLEANONE] | > 30 | 13.6 | > 30 | > 30 | > 30 |
| CCCC(=O)OC/C=C(\C)C[C@@H](O)[C@@]1(C)[C@H](C)CC=C2[C@@H]1CCCC2(C)C | > 30 | > 30 | > 30 | > 30 | > 30 |
| COc1c(O)c2c(c(O)c1C(C)C)C(=O)C[C@H]1C(C)(C)CCC[C@]21C [INUROYLEANOL] | > 30 | > 30 | 20.8 | 11.1 | > 30 |
| COc1ccc(C(=O)OC/C=C(\C)C[C@@H](O)[C@@]2(C)[C@H](C)CC=C3[C@@H]2CCCC3(C)C)cc1 | > 30 | > 30 | > 30 | > 30 | > 30 |
| CCCC(=O)O[C@@H]1[C@@H](OC(C)=O)C2=C(C(=O)C(O)=C(C(C)C)C2=O)[C@@]2(C)CCCC(C)(C)[C@H]12 | 6.5 | 3.5 | 5.6 | 3.4 | 3.6 |
| CC(=O)O[C@@H]1[C@@H](OC(C)=O)C2=C(C(=O)C(O)=C(C(C)C)C2=O)[C@@]2(C)CCCC(C)(C)[C@H]12 | 23.3 | 5.4 | 15.9 | 12.1 | 16.2 |
| CC(C)C1=CC2=CC(=O)[C@H]3C(C)(C)CCC[C@]3(C)C2=C(O)C1=O [TAXODIONE] | > 30 | 1.8 | 4.8 | 3 | 9.6 |
| CC(=O)O[C@H]1C2=C(C(=O)C(O)=C(C(C)C)C2=O)[C@@]2(C)CCCC(C)(C)[C@@H]2[C@@H]1OC(=O)c1ccc([N+](=O)[O-])cc1 | 9.1 | 1.5 | 3.8 | 1.4 | 6.7 |
| COC(=O)/C=C(\C)C[C@@H](OC(C)=O)[C@@]1(C)[C@H](C)CC=C2[C@@H]1CCCC2(C)C | > 30 | > 30 | > 30 | > 30 | > 30 |
| CCO[C@@H]1C[C@H]2C(C)(C)CCC[C@]2(C)C2=C1C(=O)C(C(C)C)=C(O)C2=O | > 30 | > 30 | > 30 | > 30 | > 30 |
| CCC(=O)OC1=C(C(C)C)C(=O)C2=C(C1=O)[C@@]1(C)CCCC(C)(C)[C@@H]1[C@H](OC(=O)CC)[C@H]2OC(C)=O | 28.3 | 10.8 | 4.7 | 3.9 | 27.4 |
| C[C@H]1Cc2c(O)c3c(c(O)c2O1)[C@@]1(C)CCC(=O)C(C)(C)C1=C(O)C3=O [TEUVINCENONE A] | > 30 | 2.7 | 3.5 | 1.5 | > 30 |
